The record followed here is ChEMBL document CHEMBL4373710, “DNA Structural Alteration Leading to Antibacterial Properties of 6-Nitroquinoxaline Derivatives” (J Med Chem, 2019).

In brackets after ≈: the same amount, converted by molar mass. Activity calls are given as the source filed them. The rule behind the calls is not given here.

Assay [1] concerns Staphylococcus aureus. Kind of assay: Induction of morphological changes in Staphylococcus aureus assessed as unchanged population at 5 uM measured after 2 hrs by flow cytometric analysis (reference value: 90.4%). Type of assay: functional.
The subject of assay [2] is Poly(dA-dT)oligonucleotide. Kind of assay: Binding affinity to poly(dA-dT) DNA (unknown origin) assessed as change in B-DNA structure up to 6:1 compound to DNA ratio by circular dichroism method. Type of assay: nucleic-acid assay. The essentials:
(§1)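 Poly(dA-dT)·poly(dA-dT) or poly(dG-dC)·poly(dG-dC) held at 10 µM. Titrated with compound from 20 to 60 µM and followed by circular dichroism for change in the B-DNA band and appearance of induced CD.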
Background: CD spectra are sensitive to the conformation of chiral molecules.

Assay [3] has as its system Staphylococcus aureus. As to the kind of experiment: Disruption of preformed biofilm in Staphylococcus aureus at 4 times MIC measured after 12 hrs by crystal violet staining based light microscopic analysis. Type of assay: functional. The essentials: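 Planktonic cells washed off; 1% crystal violet 10 min, solubilised in 30% acetic acid, A550 read; wells also imaged at 20X by light microscopy.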

Assay [4] deals with DNA. Kind of assay: Inhibition of ethidium bromide binding to Staphylococcus aureus DNA by fluorescence assay. Format: nucleic-acid assay. In outline:
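Fluorescence intercalator displacement: S. aureus genomic DNA 10 µM plus EtBr 5 µM in 10 mM NaP pH 7, 10 mM NaCl, 1% DMSO, at 25 and 37 °C; titrated with 2.5–100 µM compound. Excitation 480 nm, emission 520–700 nm, inner-filter corrected, triplicates; Stern–Volmer analysis, F0/F = 1 + Ksv[Q].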

The test system of assay [5] is Calf thymus DNA. As to the kind of experiment: Binding affinity to calf thymus DNA assessed as change in B-DNA structure at 265 nm by circular dichroism method. To be noted: Bos taurus. Type of assay: nucleic-acid assay.
Assay [6] has as its system Staphylococcus aureus. As to the kind of experiment: Induction of morphological changes in Staphylococcus aureus assessed as changed population at 5 uM measured after 2 hrs by flow cytometric analysis (reference value: 5.71%). Type of assay: functional. For orientation: A flow cytometer gives signals particle by particle.
For assay [7], the system named is Staphylococcus epidermidis. Kind of assay: Antibacterial activity against Staphylococcus epidermidis MTCC3615 by broth microdilution assay. Format: functional. The essentials:
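Broth microdilution per CLSI; 5×10^5 cfu/mL bacteria in LB broth; compounds from DMSO stocks, final DMSO under 0.6%, with DMSO control. Plates incubated at the strain's recommended growth temperature and time; growth read as OD600.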
(In general: Dilution methods test growth across graded concentrations, often in twofold steps.)

In assay [8] the test system is Staphylococcus aureus. As to the kind of experiment: Induction of morphological changes in Staphylococcus aureus assessed as change in microbe length at 3.5 uM by atomic force microscopic analysis (reference value: 1.37 +/- 0.09 micrometer). Type of assay: functional.
The subject of assay [9] is Staphylococcus aureus. Kind of assay: Induction of morphological changes in Staphylococcus aureus assessed as increase in changed population measured after 2 hrs by flow cytometric analysis. Format: functional, organism-based.
The subject of assay [10] is Staphylococcus aureus. Kind of assay: Induction of morphological changes in Staphylococcus aureus assessed as unchanged population at 7.5 uM measured after 2 hrs by flow cytometric analysis (reference value: 90.4%). Format: functional.
In assay [11] the test system is Poly(dG-dC)oligonucleotide. As to the kind of experiment: Binding affinity to poly(dG-dC) DNA (unknown origin) assessed as appearance of induced CD by circular dichroism method. Type of assay: nucleic-acid assay. The essentials:
as §1

The term MIC denotes the lowest concentration that inhibits growth of the organism. Read a low MIC as inhibition by little substance. Consider `CN(C)CCCNc1nc2cc([N+](=O)[O-])ccc2nc1NCc1ccc(C(F)(F)F)cc1`, for which the Activity was 82.4% in assay [1]; 100% in assay [3]; “Dose-dependent effect” in assay [5]; 14.6% in [6]; 2.3 um in assay [8]; “Dose-dependent effect” in assay [9]. The Activity in assay [10] was 81%; in assay [11], “Dose-dependent effect”. For the same compound, the outcome in [2] was inactive. For the same compound, in assay [4], the inhibition result was “Dose-dependent effect”. Besides, in assay [7], 2.24 µg/mL (≈ 4.99 µM) was the least that counted as inhibitory (MIC).
